Publication PMC2659781 (Drug metabolism and disposition: the biological fate of …, 2008)
In brackets after ≈: the same amount, converted by molar mass. Entries after “also recorded” stand apart in the source; their conditions may differ.

Key:
[1] = 1 hour after intraperitoneal 10 mg/kg dose in lecithin; ref Poloyac et al., 2006; cited from earlier work
[2] = tested on: 20-HETE formation in brain cortical microsomes; experiment: Ex vivo 20-HETE formation in brain cortical microsomes from treated rats; set-up: species or system rat; details: 1 mg/kg iv, one hour after dosing, incubated in the absence of inhibitor
In short: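 Rats got 1 mg/kg test compound iv or vehicle (n = 6 per group); cortex was taken 1 h post-dose. Microsomes were made by differential centrifugation in pH 7.4 tris/KCl/DTT/EDTA/20% glycerol buffer with PMSF and BHT. 325μg protein was incubated without added inhibitor in 0.12 M potassium phosphate/5mM MgCl2 with 100μM arachidonic acid. NADPH 1mM was added at start and at 30 min; 37°C, 60 min. 20-HETE d6 internal standard, diethyl ether extraction, MS.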

[3] = tested on: 20-HETE formation in rat brain cortical microsomes; experiment: Inhibition of 20-HETE formation in rat brain cortical microsomes; assay type: biochemical; details: for 20-HETE formation rate, % of control incubation: HET0016 48.5 nM, 100 μM arachidonic acid
[4] = Aqueous solubility of HET0016 in ddH2O and 15% HPβCD; assay type: physicochemical
[5] = tested on: brain cortical 20-HETE tissue concentrations; experiment: Brain cortical 20-HETE tissue concentration after iv HET0016; assay type: in vivo, rat
[6] = ref Nakamura et al., 2003, cited from earlier work

- solubility at 48 h ([4]; 15% HPβCD): 453 ± 63.3 µg/mL (≈ 2190 µM)
- solubility at 48 h ([4]; distilled, deionized water): 34.2 ± 31.2 µg/mL (≈ 166 µM)
Structure (SMILES): CCCCc1ccc(N=CNO)c(C)c1 [HET0016, N-Hydroxy-N′-(4-n-butyl-2-methylphenyl)formamidine]
- brain concentration as % of plasma concentration [1]: less than 10%
- ex vivo 20-HETE formation in microsomes of treated animals [2]: persistent inhibition
- reduction in 20-HETE formation rate ([3]; HET0016 30 nM): ~ 70%
- 20-HETE formation rate, % of control incubation ([3]; with 10 minute pre-incubation): 4.92 ± 0.19%
- 20-HETE formation rate, % of control incubation ([3]; without pre-incubation): 4.89 ± 0.46%
- concentrations of HET0016 required for 20-HETE inhibition in the rat brain ([3]; in vitro): 30 to 90 nM
- need for metabolic activation to inhibit 20-HETE formation ([3]; pre-incubation versus no pre-incubation): does not require metabolic activation
- mechanism of inhibition of 20-HETE formation ([3]; rat brain cortical microsomes, 24 nM HET0016, arachidonic acid up to 120 μM): non-competitive inhibitor; also recorded: non-competitive inhibition
- time 20-HETE tissue concentrations remained significantly reduced ([5]; 1 mg/kg iv): 60 min
- time of return of 20-HETE to control levels ([5]; 1 mg/kg iv): ≤ 24 h
- time to reduction of brain 20-HETE after administration ([5]; 1 mg/kg iv): ≤ 5 min
- 20-HETE concentration recovery (of control) ([5]; 1 mg/kg iv, 180 minutes): 70%
- 20-HETE concentrations in brain tissue of treated animals (chromatograms) ([5]; data not shown): near or below the limits of detection
- rat brain 20-HETE concentration after dosing ([5]; single iv dose 1 mg/kg, HPβCD formulation, from 289 pmol/g): 91 pmol/g
- stability ([6]; acidic pH): instability
- aqueous solubility ([6]; neutral pH): poor aqueous solubility
